Measurements collected from several papers.
Each line is one published result; the experiments were not run side by side.
mraY: mraY (Staphylococcus aureus, UniProt Q2FZ93)
AURKC: Aurora kinase C (AURKC, Homo sapiens, UniProt Q9UQB9)

SMILES | target | assay | test system | conditions | quantity | result
C[C@]1(O)CCCN(c2nc(Nc3ccc(S(=O)(=O)N[C@H]4CC[C@H](CN5CCN(c6ccc(C7CCC(=O)NC7=O)cc6F)CC5)CC4)cc3F)ncc2C(F)(F)F)C1 (stereo partly shown) | BMP-2-inducible protein kinase (BMP2K, Homo sapiens, UniProt Q9NSY1) | binding, competition with immobilised ligand |  | 1 µM | remaining binding | 74%
CCCCCCC#Cc1cncc(-c2nnc(SCc3ccc([N+](=O)[O-])o3)n2CCCN)c1 | mraY | cell-free assay, inhibitor |  | 250 µM | inhibition | 71%
COc1ccc2oc(-c3ccc4nc(N)oc4c3)c/c(=N\c3ccccc3NC(=O)CCN)c2c1 | Mitogen-activated protein kinase kinase kinase 8 (MAP3K8, Homo sapiens, UniProt P41279) | binding |  | 1 µM | remaining binding | 104%
C[C@H](NC(=O)C(=O)Nc1ccccc1C(C)(C)C)C(=O)N[C@@H](CC(=O)O)C(=O)COc1c(F)c(F)cc(F)c1F | Caspase-4 (CASP4, Homo sapiens, UniProt P49662) | enzyme activity, inhibitor |  |  | kinact/KI | 19200 M⁻¹ s⁻¹
CCCCC(=O)Nc1ccc(-c2ccc3ncn(CCC)c(=O)c3c2)cn1 | Atypical kinase COQ8B, mitochondrial (COQ8B, Homo sapiens, UniProt Q96D53) | binding, competition with immobilised ligand |  | 0.5 µM | remaining binding | 99%
CCN1/C(=C/C(C)=O)Sc2ccc(F)cc21 | B2 bradykinin receptor (BDKRB2, Homo sapiens, UniProt P30411) | ligand displacement, radioligand |  | 10 µM | inhibition | 0%
CCCCCCC#Cc1cncc(-c2nnc(SC[C@H]3O[C@@H](n4ccc(=O)[nH]c4=O)[C@H](O)[C@@H]3O)n2CCO)c1 | mraY | cell-free assay, inhibitor |  | 250 µM | inhibition | 22%
NC/C(=C\F)COc1cccc(Cn2c(=S)[nH]c(=O)c3[nH]cnc32)c1 | Melatonin receptor type 1A (MTNR1A, Homo sapiens, UniProt P48039) | ligand displacement, radioligand |  | 10 µM | inhibition | < 50%
CCCCCCC#Cc1cncc(-c2nnc(SCc3cc([N+](=O)[O-])cc([N+](=O)[O-])c3)n2CCOC2OC(CN)C(O)C2O)c1 (stereo not shown) | mraY | cell-free assay, inhibitor |  | 250 µM | inhibition | > 80%
Cc1n[nH]c2ccc3nc(-c4ccc(C(=O)NCCN(C)C)cc4F)c4c(c3c12)CCCC4 | Receptor-type tyrosine-protein kinase FLT3 (FLT3, Homo sapiens, UniProt P36888, ITD) | enzyme activity, inhibitor, radiometric |  | 0.5 µM | remaining activity | 13%
C[C@]1(O)CCCN(c2nc(Nc3ccc(S(=O)(=O)N[C@H]4CC[C@H](CN5CCN(c6ccc(C7CCC(=O)NC7=O)cc6F)CC5)CC4)cc3Cl)ncc2C(F)(F)F)C1 (stereo partly shown) | AURKC | binding, competition with immobilised ligand |  | 1 µM | remaining binding | 99%
CSCC[C@H](NC(C)=O)C(=O)N[C@@H](CC(=O)O)C(=O)N[C@@H](Cc1ccccc1)C(N)=O | Gastrin/cholecystokinin type B receptor (CCKBR, Homo sapiens, UniProt P32239) | β-arrestin recruitment, agonist | HTLA |  | Emax | 38.1%
CNS(=O)(=O)c1ccc(Nc2ncc(C(F)(F)F)c(N3CCC[C@](C)(O)C3)n2)c(C)c1 | Serine/threonine-protein kinase DCLK3 (DCLK3, Homo sapiens, UniProt Q9C098) | binding, competition with immobilised ligand |  | 1 µM | remaining binding | 41%
Cc1cc(-c2ccnc3[nH]cc(F)c23)cc(F)c1[C@@]1(O)[C@H](C)CN(C(=O)CN)C[C@@H]1C | Rho-associated protein kinase 1 (ROCK1, Homo sapiens, UniProt Q13464) | enzyme activity, inhibitor |  | 0.1 µM | remaining activity | 13.5%
Cc1cc(S(=O)(=O)N[C@H]2CC[C@H](CN3CCN(c4ccc(C5CCC(=O)NC5=O)cc4F)CC3)CC2)ccc1Nc1ncc(C(F)(F)F)c(N2CCC[C@](C)(O)C2)n1 (stereo partly shown) | AURKC | binding, competition with immobilised ligand |  | 1 µM | remaining binding | 50%
C1=C/COCc2cc(ccc2OCCN2CCCC2)Nc2nccc(n2)-c2cccc(c2)COC/1 | Receptor-type tyrosine-protein kinase FLT3 (FLT3, Homo sapiens, UniProt P36888, R834Q) | binding |  | 0.1 µM | remaining binding | 17%
